Test results as given in ChEMBL document CHEMBL4316619 (Bioorg Med Chem Lett, 2019).

How the values were obtained:
Influenza A virus = experiment: Antiviral activity against Influenza A virus A/PR/8/34 (H1N1) infected in MDCK cells assessed as fold reduction in virus titer at 10 uM measured after 48 hrs by hemagglutination assay relative to control; assay type: functional, A/Puerto Rico/8/1934(H1N1)
Outline: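 MDCK cells were infected with A/PR/8/34 (H1N1) at MOI 0.1 and incubated with compound for 48 h. Supernatant virus was then quantified by hemagglutination assay and standard TCID50 analysis. The single-concentration screen used 10 μM and reports fold reduction in titer. Dose-response runs used triplicate cultures, with percent titer decrease back-calculated from TCID50.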

MDCK = experiment: Cytotoxicity against MDCK cells assessed as reduction in cell viability measured after 48 hrs by CellTiter Glo assay; assay type: cell-based, Canis lupus familiaris; settings: dog
Outline: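 MDCK cells were incubated with compound under the conditions of the 48 h replication assay. Cytotoxicity was read with the CellTiter-Glo ATP viability assay. Follow-up viability testing used 5, 10, 50 and 100 μM.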

| Structure (SMILES) | fold change (FC) (Influenza A virus) | Activity (MDCK) |
| --- | --- | --- |
| COc1cc(-c2c(C#N)c(N)nc3c2c(C)nn3-c2ccc(C)cc2)cc(OC)c1OC | 32 | Non-Toxic |
| COc1ccc(-c2c(C#N)c(N)nc3c2c(C)nn3-c2ccc(F)cc2)cc1OC | 2 | Non-Toxic |
| COc1ccc(-c2ccnc3c2c(C)nn3-c2ccc(F)cc2)cc1OC | 2 | Non-Toxic |
| COc1cc(-c2ccnc3c2c(C)nn3-c2ccc(F)cc2)ccc1O | 2 | Non-Toxic |
| COc1cc(-c2c(C#N)c(O)nc3c2c(C)nn3-c2ccccc2)ccc1O | 16 | Non-Toxic |
| COc1ccc(-c2c3c(C)nn(-c4ccccc4)c3nc3[nH]c(=O)[nH]c(=O)c23)cc1O | 2 | Non-Toxic |
| COc1ccc(-c2c3c(C)nn(-c4ccccc4)c3nc3[nH]c(=O)[nH]c(=O)c23)cc1OC | 4 | Non-Toxic |
| COc1ccc(-c2c(C#N)c(O)nc3c2c(C)nn3-c2ccccc2)cc1OC | 2 | Non-Toxic |
| COc1cc(-c2c(C#N)c(N)nc3c2c(C)nn3-c2ccc(C)c(C)c2)ccc1O | 4 | Non-Toxic |
| COc1cc(-c2c(C(=O)O)cnc3c2c(C)nn3-c2ccc(F)cc2)ccc1O | 4 | Non-Toxic |
| COc1cc(-c2c(C#N)c(N)nc3c2c(C)nn3-c2ccc(C)cc2)ccc1O | 4 | Non-Toxic |
| COc1cc(-c2ccnc3c2c(C)nn3-c2cccc(F)c2)ccc1O | 0 | Non-Toxic |
| COc1cc(-c2c3c(C)nn(-c4ccccc4)c3nc3[nH]c(=O)[nH]c(=O)c23)cc(OC)c1O | 4 | Non-Toxic |
| COc1cc(-c2c(C#N)c(N)nc3c2c(C)nn3-c2ccc(Cl)cc2)cc(OC)c1OC | 0 | Non-Toxic |
| COc1cccc(-c2ccnc3c2c(C)nn3-c2ccc(F)cc2)c1 | 4 | Toxic |
| CCOC(=O)c1cnc2c(c(C)nn2-c2ccc(F)cc2)c1-c1ccc(O)c(OC)c1 | 16 | Non-Toxic |
| Cc1ccc(-n2nc(C)c3c(-c4ccc(O)c(O)c4)c(C#N)c(N)nc32)cc1 | 64 | Non-Toxic |
| COc1ccc(-c2c(C#N)c(N)nc3c2c(C)nn3-c2ccccc2)cc1OC | 2 | Non-Toxic |
| COc1cc(-c2c(C#N)c(N)nc3c2c(C)nn3-c2ccccc2)cc(OC)c1OC | 16 | Non-Toxic |
| Cc1nn(-c2ccccc2)c2nc3[nH]c(=O)[nH]c(=O)c3c(-c3ccc4c(c3)OCO4)c12 | 4 | Non-Toxic |
| COc1ccc(-n2nc(C)c3c(-c4ccc(O)c(OC)c4)ccnc32)cc1 | 32 | Non-Toxic |
| COc1cc(-c2c(C#N)c(N)nc3c2c(C)nn3-c2ccccc2)ccc1O | 32 | Non-Toxic |
| COc1cc(-c2c(C#N)c(N)nc3c2c(C)nn3-c2ccc(Cl)cc2)ccc1O | 32 | Non-Toxic |
| Cc1nn(-c2ccccc2)c2nc(N)c(C#N)c(-c3ccc(O)c(O)c3)c12 | 32 | Non-Toxic |
| COc1cccc(-n2nc(C)c3c(-c4ccc(O)c(OC)c4)ccnc32)c1 | 0 | Non-Toxic |
| COc1cc(-c2ccnc3c2c(C)nn3-c2ccccc2)ccc1O | 2 | Non-Toxic |
| COc1cc(-c2c(C#N)c(O)nc3c2c(C)nn3-c2ccccc2)cc(OC)c1OC | 16 | Non-Toxic |
| COc1ccc(-c2c(C#N)c(O)nc3c2c(C)nn3-c2ccc(F)cc2)cc1OC | 0 | Non-Toxic |
| COc1ccc(-c2c(C#N)c(N)nc3c2c(C)nn3-c2ccc(C)cc2)cc1OC | 0 | Non-Toxic |
